# Reference: ChEMBL document CHEMBL4152256, “Structure-activity relationship of new antimalarial 1-aryl-3-susbtituted propanol derivatives: Synthesis, preliminary toxicity profiling, parasite life cycle stage studies, target exploration, and targeted delivery” (Eur J Med Chem, 2018)
# Columns and labels:
# Plasmodium falciparum [1] = test: Antiplasmodial activity against multidrug-resistant Plasmodium falciparum C235 after 72 hrs by MSF assay; type: functional, organism-based; details: C235, 72 h
# Summary of the method: (§1)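 D6 and C235 strains from the Walter Reed Army Institute of Research were tested by the Malaria SYBR Green-I fluorescence assay.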
# Plasmodium falciparum [2] = test: Antiplasmodial activity against Plasmodium falciparum D6 after 72 hrs by MSF assay; type: functional, organism-based; details: D6, 72 h; summary of the method: as §1
# [3] = Genotoxicity in Salmonella typhimurium TA1535 harboring pSK1002 assessed as survival at 1 mg/ml in absence of Sprague-Dawley rat liver S9 fraction after by SOS/umu assay relative to control; type: toxicity, organism-based; details: salmonella enterica subsp. enterica serovar typhimurium, read-out: Survival
# [4] = Genotoxicity in Salmonella typhimurium TA1535 harboring pSK1002 assessed as umu gene induction at 1 mg/ml in absence of Sprague-Dawley rat liver S9 fraction after by SOS/umu assay relative to control; type: toxicity, organism-based; details: salmonella enterica subsp. enterica serovar typhimurium, read-out: FC
# [5] = Genotoxicity in Salmonella typhimurium TA1535 harboring pSK1002 assessed as survival at 0.5 mg/ml in absence of Sprague-Dawley rat liver S9 fraction after by SOS/umu assay relative to control; type: toxicity, organism-based; details: salmonella enterica subsp. enterica serovar typhimurium, read-out: Survival
# [6] = Genotoxicity in Salmonella typhimurium TA1535 harboring pSK1002 assessed as umu gene induction at 0.5 mg/ml in absence of Sprague-Dawley rat liver S9 fraction after by SOS/umu assay relative to control; type: toxicity, organism-based; details: salmonella enterica subsp. enterica serovar typhimurium, read-out: FC
# [7] = Genotoxicity in Salmonella typhimurium TA1535 harboring pSK1002 assessed as survival at 0.5 mg/ml in presence of Sprague-Dawley rat liver S9 fraction after by SOS/umu assay relative to control; type: toxicity, organism-based; details: salmonella enterica subsp. enterica serovar typhimurium, read-out: Survival
# [8] = Genotoxicity in Salmonella typhimurium TA1535 harboring pSK1002 assessed as umu gene induction at 0.5 mg/ml in presence of Sprague-Dawley rat liver S9 fraction after by SOS/umu assay relative to control; type: toxicity, organism-based; details: salmonella enterica subsp. enterica serovar typhimurium, read-out: FC
# [9] = Genotoxicity in Salmonella typhimurium TA1535 harboring pSK1002 assessed as survival at 0.25 mg/ml in absence of Sprague-Dawley rat liver S9 fraction after by SOS/umu assay relative to control; type: toxicity, organism-based; details: salmonella enterica subsp. enterica serovar typhimurium, read-out: Survival
# [10] = Genotoxicity in Salmonella typhimurium TA1535 harboring pSK1002 assessed as umu gene induction at 0.25 mg/ml in absence of Sprague-Dawley rat liver S9 fraction after by SOS/umu assay relative to control; type: toxicity, organism-based; details: salmonella enterica subsp. enterica serovar typhimurium, read-out: FC
# [11] = Genotoxicity in Salmonella typhimurium TA1535 harboring pSK1002 assessed as survival at 0.25 mg/ml in presence of Sprague-Dawley rat liver S9 fraction after by SOS/umu assay relative to control; type: toxicity, organism-based; details: salmonella enterica subsp. enterica serovar typhimurium, read-out: Survival
# [12] = Genotoxicity in Salmonella typhimurium TA1535 harboring pSK1002 assessed as umu gene induction at 0.25 mg/ml in presence of Sprague-Dawley rat liver S9 fraction after by SOS/umu assay relative to control; type: toxicity, organism-based; details: salmonella enterica subsp. enterica serovar typhimurium, read-out: FC
# [13] = Genotoxicity in Salmonella typhimurium TA1535 harboring pSK1002 assessed as survival at 0.031 mg/ml in absence of Sprague-Dawley rat liver S9 fraction after by SOS/umu assay relative to control; type: toxicity, organism-based; details: salmonella enterica subsp. enterica serovar typhimurium, read-out: Survival
# [14] = Genotoxicity in Salmonella typhimurium TA1535 harboring pSK1002 assessed as survival at 0.016 mg/ml in absence of Sprague-Dawley rat liver S9 fraction after by SOS/umu assay relative to control; type: toxicity, organism-based; details: salmonella enterica subsp. enterica serovar typhimurium, read-out: Survival
# [15] = Genotoxicity in Salmonella typhimurium TA1535 harboring pSK1002 assessed as survival at 0.016 mg/ml in presence of Sprague-Dawley rat liver S9 fraction after by SOS/umu assay relative to control; type: toxicity, organism-based; details: salmonella enterica subsp. enterica serovar typhimurium, read-out: Survival
# [16] = Genotoxicity in Salmonella typhimurium TA1535 harboring pSK1002 assessed as survival at 0.004 mg/ml in presence of Sprague-Dawley rat liver S9 fraction after by SOS/umu assay relative to control; type: toxicity, organism-based; details: salmonella enterica subsp. enterica serovar typhimurium, read-out: Survival
# [17] = Genotoxicity in Salmonella typhimurium TA1535 harboring pSK1002 assessed as umu gene induction at 0.004 mg/ml in presence of Sprague-Dawley rat liver S9 fraction after by SOS/umu assay relative to control; type: toxicity, organism-based; details: salmonella enterica subsp. enterica serovar typhimurium, read-out: FC
# [18] = Genotoxicity in Salmonella typhimurium TA1535 harboring pSK1002 assessed as survival at 0.002 mg/ml in presence of Sprague-Dawley rat liver S9 fraction after by SOS/umu assay relative to control; type: toxicity, organism-based; details: salmonella enterica subsp. enterica serovar typhimurium, read-out: Survival
# [19] = Genotoxicity in Salmonella typhimurium TA1535 harboring pSK1002 assessed as survival at 0.001 mg/ml in absence of Sprague-Dawley rat liver S9 fraction after by SOS/umu assay relative to control; type: toxicity, organism-based; details: salmonella enterica subsp. enterica serovar typhimurium, read-out: Survival
# Plasmodium berghei [20] = test: Antiplasmodial activity against Plasmodium berghei ANKA infected in mouse assessed as inhibition of parasitemia at 50 mg/kg/day, po for 4 consecutive days starting from 2 hrs post infection by MSF assay relative to control; type: functional
# Summary of the method: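 Swiss male mice (20 ± 2 g) infected ip with 10^7 P. berghei ANKA parasitized cells (day 0). Five per group dosed orally 2 h after infection and daily on days 0–3. Test compounds at 50 mg/kg/day in water:DMSO; chloroquine diphosphate at 3 mg/kg/day; vehicle controls. Parasitemia measured on day 4 by MSF assay; survival checked daily.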
# Plasmodium berghei [21] = test: Antiplasmodial activity against Plasmodium berghei ANKA infected in mouse assessed as mouse survival time at 50 mg/kg/day, po for 4 consecutive days starting from 2 hrs post infection by MSF assay; type: functional
# Summary of the method: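 Swiss male mice (20 ± 2 g) infected i.p. with 10^7 P. berghei ANKA parasitized cells in 0.1 mL 0.9% saline (day 0). Oral dosing began 2 h post-infection and continued daily on days 0–3, five mice per batch. Test drugs were given at 50 mg/kg/day in water:DMSO and chloroquine diphosphate at 3 mg/kg/day; a vehicle control was included. Survival was checked daily, and parasitemia was read on day 4 by modified MSF assay.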
# [22] = Solubility of the compound in DSPC:cholesterol:DSPE-PEG2000-Mal:DOPE-Rho lipid mixture at 250 uM; type: physicochemical
# Summary of the method: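 Compound added at 250 µM drug to the initial liposome lipid mixture (10 mM total lipid); precipitation and UV-visible absorbance above 300 nm assessed after encapsulation, removal of unencapsulated material and extraction with 1% w/v SDS in RPMI-A.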
# Plasmodium berghei [23] = test: Antiplasmodial activity against GFP-fused Plasmodium berghei sporozoites infected in human HepG2A16 cells treated simultaneously with infection by fluorescence microscopic analysis; type: functional, organism-based
# Summary of the method: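 HepG2-A16 cells (3 × 10^4/well, collagen-coated) infected with PbGFP sporozoites (5 × 10^3 to 1 × 10^4/well) and treated at the same time. Top concentration 10 µg/mL in DMEM, seven serial dilutions. Medium and compound renewed at 3 h and every 24 h. After 40 h at 37 °C: methanol fixation, anti-Plasmodium Hsp70 immunolabeling, Alexa 594 secondary, DAPI; high-content imaging.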
Structure (SMILES),viability at 1 mg/ml [3],fold induction at 1 mg/ml [4],viability at 0.5 mg/ml [5],fold induction at 0.5 mg/ml [6],viability at 0.5 mg/ml [7],fold induction at 0.5 mg/ml [8],viability at 0.25 mg/ml [9],fold induction at 0.25 mg/ml [10],viability at 0.25 mg/ml [11],fold induction at 0.25 mg/ml [12],viability at 0.031 mg/ml [13],viability at 0.016 mg/ml [14],viability at 0.016 mg/ml [15],viability at 0.004 mg/ml [16],fold induction at 0.004 mg/ml [17],viability at 0.002 mg/ml [18],viability at 0.001 mg/ml [19],MSD (Plasmodium berghei [21]),solubility [22],further results
COc1ccccc1C1=CCN(CCC(O)c2ccc(F)cc2)CC1 (centres undefined),82.3%,0.3,19.4%,2.3,82.1%,1.3,92.3%,1.3,73%,1.1,114%,106%,78.9%,82.3%,1.1,87.2%,114%,6 days,Insoluble,IC50 (Plasmodium falciparum [1]): 3.69 µM; IC50 (Plasmodium falciparum [2]): 3.73 µM; inhibition in vivo at 50 mg/kg/day (Plasmodium berghei [20]): ≤ 50%
Nc1ccc(N2CCC(NCCC(O)c3ccc(F)c4ccccc34)CC2)c(C(F)(F)F)c1 (centres undefined),–,–,68.2%,0.1,118%,0.1,48%,0.2,118%,0.1,31.5%,28.3%,32.4%,116%,1.1,116%,101%,3 days,–,–
OC(CCN1CCN(c2ccccc2C(F)(F)F)CC1)c1ccc(F)c2ccccc12 (stereo in doubt; 55),229%,0.3,175%,0.7,168%,0.4,207%,0.1,95.4%,0.7,127%,94.7%,73.9%,108%,0.5,120%,43.3%,8 days,Insoluble,IC50 (Plasmodium falciparum [1]): 0.14 µM; IC50 (Plasmodium falciparum [2]): 0.1 µM; IC50 (Plasmodium berghei [23]): Not Active
OC(CCN1CC=C(c2ccc(F)cc2)CC1)c1ccc2c(c1)OCO2 (centres undefined),–,–,81.4%,0.9,87.1%,0.9,128%,0.7,96%,1,113%,92.5%,92%,105%,0.9,108%,131%,–,–,IC50 (Plasmodium berghei [23]): Not Active
OC(CCN1CCN(c2ccccc2C(F)(F)F)CC1)c1ccc(F)cc1 (centres undefined),244%,0.1,129%,0.2,37.2%,1.2,70.1%,0.5,24.6%,1.3,95.5%,99.8%,87.9%,92.9%,1.1,90.4%,111%,–,Insoluble,–
N#Cc1ccc(C(O)CCN2CC=C(c3ccc(F)cc3)CC2)cc1 (centres undefined),–,–,66.5%,1.2,99.1%,0.9,75.8%,1.2,95.1%,1.1,77.3%,85.1%,126%,122%,0.8,97.8%,109%,–,–,–
OC(CCN1CCN(c2ccc(F)cc2)CC1)c1ccc(F)c2ccccc12 (centres undefined),–,–,196%,0.6,112%,1.2,51.2%,1.1,66.2%,0.9,87%,85.4%,72.4%,95.6%,0.8,100%,111%,–,–,–
